In the library only some 3.9% were active in any assay of this set; here they are far more common.
Rad51 HR inh – human RAD51 strand exchange inhibitors, primary screen, biochemical, fluorescence; DNA repair protein RAD51 homolog 1 (Homo sapiens), Q06609; hRad51 DNA strand exchange, fluorescence dequenching; inhibition, % at 10 µM; 200,000 compounds, 0.085% hits;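 active = inhibition above 40% at the single screening dose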
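System: hRad51 filaments on single-stranded DNA; reagent: Fluorescein- and BHQ1-tagged 47-mer duplex; compound dosing: one concentration, 10 µM final; timing: filaments 15 min 37 °C, then compound 30 min; measured by: fluorescein emission 520 nm, excitation 485 nm; benchmarks: per-plate controls and blanks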
NF-kB neuron act – activators of NF-kB expression in neurons, primary screen, cell-based, HTS. human neuronal cells, NF-kB reporter expression; stronger effect = higher value. fold change at 12.5 µM. 190,000 compounds, 1.6% hits. AID 1239, 2008; in the data active = fold change above about 3.3
FLuc stim CS – FLuc activators, initial screening, artefact control for FLuc-dependent activation tests, biochemical, ATPlite luminescence; 200,000 tested, under 10 active; Luciferin 4-monooxygenase (Photinus pyralis), P08659; ATPlite luciferase biochemical, 10 min; 0 = ATP-free wells, 1 = DMSO control; activation factor at 10 µM;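 active = luciferase activation factor, scaled between plate controls, of at least 2 with compound at 10 µM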
Target sequence (P08659 whole entry, looked up): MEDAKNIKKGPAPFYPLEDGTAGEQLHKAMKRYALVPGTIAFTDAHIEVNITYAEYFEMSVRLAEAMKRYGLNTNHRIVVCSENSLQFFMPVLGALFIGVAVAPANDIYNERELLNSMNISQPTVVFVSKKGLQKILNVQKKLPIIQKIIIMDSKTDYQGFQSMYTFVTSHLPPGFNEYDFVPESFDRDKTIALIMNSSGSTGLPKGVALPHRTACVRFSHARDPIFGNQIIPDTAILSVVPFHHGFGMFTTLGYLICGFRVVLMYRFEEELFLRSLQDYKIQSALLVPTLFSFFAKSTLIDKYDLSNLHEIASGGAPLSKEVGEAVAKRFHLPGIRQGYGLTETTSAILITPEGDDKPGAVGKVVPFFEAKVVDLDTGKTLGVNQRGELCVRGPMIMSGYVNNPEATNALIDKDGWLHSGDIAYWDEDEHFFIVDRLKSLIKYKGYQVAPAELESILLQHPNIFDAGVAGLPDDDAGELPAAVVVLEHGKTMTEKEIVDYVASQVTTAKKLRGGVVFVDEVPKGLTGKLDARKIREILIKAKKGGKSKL
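test system = cell-free luciferase reagent | medium = PBS as buffer for the ATP substrate | dosing = test compounds dosed from 2 mM stocks in 100% DMSO | incubation = 10 min at ambient temperature | detection = luminescence measurement of luciferase light output | benchmarks = low control with PBS replacing ATP, high control enzyme plus ATP without compound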
FLuc inh counter – firefly luciferase enzyme inhibitors, primary screen, artefact control for luciferase-based inhibitor screens, biochemical, luminescence, ATPLite. Luciferin 4-monooxygenase (Photinus pyralis), P08659. 10 min. inhibition, % at 10 µM. 200,000 compounds, 1.5% hits. AID 1006, 2008;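 active = inhibition above about 50% when tested at 10 µM, limit read from the data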
STAT1 act – STAT1 signaling activators, primary screen, cell-based, HTS, luciferase reporter. NIH 3T3 STAT1-luciferase reporter, IFN-gamma, luminescence; 100% = IFN-gamma alone, no compound. activation (% of control), % at 5.5 µM. 200,000 compounds, 2.6% hits. AID 932, 2007;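 active = activation above the screen-wide mean activation plus 3 SD, cut at about 130% in these data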
APP 5'UTR act – activators of APP 5'UTR luciferase reporter, primary screen, SH-SY5Y cells | SH-SY5Y APP 5'UTR luciferase reporter, luminescence; zero percent = DMSO vehicle wells | activation, % at 2 µM | 190,000 compounds, 1% hits | AID 1276, 2008;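 active = activation above a set limit, based on mean plus 3 SD of controls, cut at about 140% in these data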
Large screens that a line does not name were inactive.

Cc1cnc(NC(=O)c2ccco2)s1	STAT1 act 139
O=C(Nc1ccc2c(c1)OCO2)c1ccc2c(c1)S(=O)(=O)c1ccccc1C2=O	none (no result: NF-kB neuron act, FLuc stim CS, FLuc inh counter, STAT1 act, APP 5'UTR act)
COc1ccc(-c2nc3ccccc3c(=O)n2NC(=O)c2cccnc2Cl)cc1OC	none
CNC(=O)NC(=O)COC(=O)c1ccccc1OCc1ccccc1	none
CCn1c(-c2cc(-c3cc(C)ccc3C)nc3ccccc23)n[nH]c1=S	none
Cc1ccc(NC(=O)CCSc2ccccn2)cc1	STAT1 act 142.0
CC(=O)c1ccc(Nc2ncnc3c2oc2ccccc23)cc1	STAT1 act 161
Cc1c(C(=O)O)sc2nc(CSc3ncc(C(F)(F)F)cc3Cl)[nH]c(=O)c12	none (no result: NF-kB neuron act, FLuc stim CS, FLuc inh counter, STAT1 act, APP 5'UTR act)
COc1cc(/C=N/Nc2nncn2/N=C/c2ccc(O)c(OC)c2)ccc1O	FLuc inh counter 96.1
O=c1oc2ccccc2c(Cl)c1CN1CCCCC1	none
CC1(C)Cc2c(sc3c2c(=O)n(-c2cccc(Cl)c2)c(=O)n3CC(N)=O)CO1	none (no result: NF-kB neuron act, FLuc stim CS, FLuc inh counter, STAT1 act, APP 5'UTR act)
O=C(CSc1ccc(Cl)cc1)N/N=C/c1cccnc1	none (no result: Rad51 HR inh)
Cn1c(N)c(Sc2ccc(F)cc2)c(=O)n(C)c1=O	none
O=C(Cc1ccccc1)Nc1ccc(N2CCCC2)cc1	none
N#C/C(=N\Nc1ccccc1F)c1nc(-c2ccccc2)cs1	none
O=C(Cn1cncn1)NCCCc1ccccc1	none
CC(C)c1nnc(NC(=O)c2cccc(NC(=O)C(F)(F)F)c2)s1	STAT1 act 138.3
CN1/C(=C\C(=O)c2cccnc2)Sc2ccccc21	FLuc inh counter 54.7, STAT1 act 134.1
CC(C)c1ccc(-n2nc3ccc(N)cc3n2)cc1	NF-kB neuron act 4.9, FLuc inh counter 87
O=C(Nc1ccccc1Cl)c1cccc(COc2cc(Cl)ccc2Cl)c1	STAT1 act 129.3 (no result: Rad51 HR inh)
CC(C)C(=O)Nc1cccc(NC(=O)c2cc3ccccc3o2)c1	STAT1 act 130
O=C(O)C1=C[C@@H](C2CCCCC2)C[C@@H](OCc2ccc(CO)cc2)O1	none
CC1=NC(=O)C(N=Nc2cccc(O)c2)N1c1ccccc1 (stereo not drawn)	NF-kB neuron act 4.22 (no result: Rad51 HR inh)
Cc1cc(O)ccc1N/C=C/c1onc(C)c1[N+](=O)[O-]	STAT1 act 134.6, APP 5'UTR act 162.1
CNc1nc(-c2ccccn2)nnc1-c1ccccc1	NF-kB neuron act 13.2
Brc1ccc(-c2nnc(Cc3ccccc3)o2)cc1	none (no result: NF-kB neuron act, FLuc stim CS, FLuc inh counter, STAT1 act, APP 5'UTR act)
CCOc1ccccc1NS(=O)(=O)c1cn(C)nc1C	none
COc1ccc(OCC(=O)N/N=C/C=C/c2ccccc2)cc1	FLuc inh counter 81
CCCn1c(/C=C/c2ccccc2)nc2ccccc21	NF-kB neuron act 5.57, FLuc inh counter 71.9, STAT1 act 144.5
COc1ccc(NCC(=O)N/N=C/C=C/c2ccccc2[N+](=O)[O-])cc1	none
COc1ccc(-c2cc(-c3ccccc3)n[nH]2)c(O)c1	NF-kB neuron act 7.9, APP 5'UTR act 190
COc1ccc(C(=O)C(OC(=O)c2ccccc2)c2ccccc2)cc1 (stereo not drawn)	STAT1 act 133 (no result: Rad51 HR inh)
Clc1ccc(-c2nc3ccccn3c2CN2CCCCC2)cc1	none
COc1ccc(OCC(=O)N/N=C/c2ccncc2)cc1	none
COc1ccc(C(=O)Nn2c(CCC(=O)O)ccc2-c2ccc(C)cc2)cc1OC	none
O=C(CSc1ccccn1)Nc1ccc2ccccc2c1	STAT1 act 132.1, APP 5'UTR act 137.1
Cc1nc(NC(=O)/C=C/c2ccco2)sc1C	STAT1 act 143.5
CC(=Nc1cccc(C)c1)c1sc2ccccc2c1O	NF-kB neuron act 6.01, STAT1 act 169.8, APP 5'UTR act 137.3
CC(=O)Nc1ccc(NC(=O)Cn2cnc3c(cnn3C(C)(C)C)c2=O)cc1	none
COc1ccc(-c2cnnc(N/N=C/c3ccc(O)cc3)n2)cc1	FLuc inh counter 73
CCOC(=O)c1sc(=NC(=O)c2ccc(Cl)s2)n(C)c1C	STAT1 act 150.6, APP 5'UTR act 146.1
O=C(Nc1ccccc1)c1ccc(-c2ccccc2Cl)o1	none
CC(=O)Nc1cc2cc(NS(=O)(=O)c3ccc(C)cc3)ccc2oc1=O	none (no result: NF-kB neuron act, FLuc stim CS, FLuc inh counter, STAT1 act, APP 5'UTR act)
Cc1ccc(C(=O)NCC(=O)NC2CCCC2)cc1	none
COc1ccc2cc(C(=O)C3CCCN(C(=O)CCc4cnn(C)c4)C3)ccc2c1 (stereo not drawn)	none (no result: Rad51 HR inh, NF-kB neuron act)
CCOC(=O)/C(=N\Nc1ccccc1Cl)N1CC(C)OC(C)C1 (stereo not drawn)	none (no result: NF-kB neuron act, FLuc stim CS, FLuc inh counter, STAT1 act, APP 5'UTR act)
Fc1cccc(F)c1-n1c(CN2CCCCC2)csc1=S	none
CCCNCC1C(Oc2ccc(Cl)cc2)C(=O)N1c1ccccc1C (stereo not drawn)	none
Cc1ccc(Nc2nc(C)cs2)cc1	FLuc inh counter 54.1, STAT1 act 130.5, APP 5'UTR act 199.3
Cc1cc(/C=C(\C#N)C(=O)NCc2cccs2)c(C)[nH]1	none
O=C(/C=C/c1ccco1)NC1=NCCS1	STAT1 act 144.9
Nc1c(N2CCCCC2)c2ccccc2oc1=O	none
CNC(=O)NC(=O)COC(=O)/C=C/c1cccc(Br)c1	none
CSc1ccc(C2c3[nH]c4ccccc4c3CCN2C(=O)c2ccnn2C)cc1 (stereo not drawn)	STAT1 act 137.2
COc1ccc(NC(=O)[C@@H](NC(N)=O)C(C)C)cc1Cl	none
CCOC(=O)c1sc(NC(=O)c2cccs2)cc1C	NF-kB neuron act 4.05, FLuc inh counter 71.1, STAT1 act 137.8, APP 5'UTR act 168.1
C=CCNc1nc(N2CCCCC2)c(C#N)c2c1CN(Cc1ccccc1)CC2	NF-kB neuron act 4.73
Cc1ccc(NC(=O)C(OC(=O)c2ccccc2Cl)c2ccccc2)cc1Cl (stereo not drawn)	none
O=C(CSc1ccccn1)Nc1ccc2c(c1)C(=O)c1ccccc1C2=O	none
Cn1c(=O)c([N+](=O)[O-])c(N2CCN(Cc3ccc4c(c3)OCO4)CC2)c2ccccc21	none (no result: NF-kB neuron act, FLuc stim CS, FLuc inh counter, STAT1 act, APP 5'UTR act)
O=c1c2ccccc2nc(N/N=C/c2ccc(O)cc2)n1O	FLuc inh counter 94 (no result: Rad51 HR inh)
CC1(C)CC(=O)C(N=Nc2ccc(OC(F)F)cc2)=C(O)C1	none
Cc1cc(-c2ccc(N3CCOCC3)cc2)nc2ccccc12	FLuc inh counter 70.6, STAT1 act 129.9
CCn1nc(Cc2cccc3ccccc23)c(C#N)c1N	none (no result: NF-kB neuron act, FLuc stim CS, FLuc inh counter, STAT1 act, APP 5'UTR act)
C/C(CC(=O)Nc1ccc(Cl)cc1)=N\NC(=O)C(=O)N1CCCCC1	none
CC(C)C(=O)Nc1cccc(C(=O)Nc2nnc(C(C)C)s2)c1	STAT1 act 146.3
